Test results published in ChEMBL document CHEMBL4673344, “Novel substituted N-benzyl(oxotriazinoindole) inhibitors of aldose reductase exploiting ALR2 unoccupied interactive pocket” (Bioorg Med Chem, 2021).

Key:
[1] = species: Rattus norvegicus; test: Selectivity index, ratio of IC50 for Wistar rat kidney ALR1 to IC50 for Wistar rat lens ALR2
In short: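 Selectivity factor S_F = IC50(ALR1)/IC50(ALR2). ALR1 came from rat kidneys and ALR2 from rat eye lenses with D,L-glyceraldehyde as substrate. Both were assayed spectrophotometrically by NADPH consumption at 340 nm.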

[2] = Inhibition of Wistar rat kidney ALR1 assessed as reduction in NADPH consumption using sodium D-glucuronate as substrate incubated for 1 min and measured up to 4 mins by spectrophotometric analysis; assay type: tissue-based
In short: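 Aldehyde reductase (ALR1) was isolated from rat kidneys. Activity was monitored spectrophotometrically by NADPH consumption at 340 nm, expressed as decrease in O.D./s/mg protein. The IC50 was determined from inhibition of this activity.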

[3] = Inhibition of Wistar rat lens ALR2 assessed as reduction in NADPH consumption using D,L-glyceraldehyde as substrate incubated for 1 min and measured up to 4 mins by spectrophotometric analysis; assay type: tissue-based
In short: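 ALR2 was isolated from rat eye lenses and assayed for reduction of D,L-glyceraldehyde. NADPH consumption was read spectrophotometrically at 340 nm, with activity expressed as decrease in O.D./s/mg protein. The IC50 was derived from inhibition of this activity.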

[4] = tested on: ALR1; test: Inhibition of Wistar rat kidney ALR1 assessed as reduction in NADPH consumption using sodium D-glucuronate as substrate at 100 uM incubated for 1 min and measured up to 4 mins by spectrophotometric analysis relative to control; assay type: tissue-based; conditions: rat kidney ALR1 (aldehyde reductase) enzyme, probe sodium D-glucuronate
In short: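 Enzyme: ALR1 isolated from rat kidneys. Activity was followed spectrophotometrically as NADPH consumption at 340 nm and expressed as decrease in O.D./s/mg protein. Inhibition is given as % of enzyme inhibition at 100 μM inhibitor.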

[5] = species: Rattus norvegicus; test: Potency index, ratio of IC50 of OTI-6 to IC50 of compound for inhibition of Wistar rat lens ALR2 assessed as reduction in NADPH consumption using D,L-glyceraldehyde as substrate incubated for 1 min and measured up to 4 mins by spectrophotometric analysis; assay type: tissue-based

| Ratio IC50 [1] | IC50 [2] [nM] | IC50 [3] [nM] | pIC50 [3] | inhibition at 4 min, 100 µM [4] [%] | SMILES | Ratio IC50 [5] |
| --- | --- | --- | --- | --- | --- | --- |
| > 230 | > 100000 | 434 | 6.36 | 38 | O=C(O)Cn1c2ccccc2c2nn(Cc3ccccc3)c(=O)nc21 |  |
| > 1330 | > 100000 | 76 | 7.12 | 51 | N#Cc1ccccc1Cn1nc2c3ccccc3n(CC(=O)O)c2nc1=O |  |
| > 410 | > 100000 | 241 | 6.61 | 33 | O=C(O)Cn1c2ccccc2c2nn(Cc3ccccc3CO)c(=O)nc21 | 2 |
| > 424 | > 100000 | 236 | 6.63 | 50 | NC(=O)c1ccccc1Cn1nc2c3ccccc3n(CC(=O)O)c2nc1=O | 2 |
| 424 | 59000 | 139 | 6.86 | 62 | O=C(O)Cn1c2ccccc2c2nn(Cc3ccccc3C(=O)O)c(=O)nc21 |  |
